Columns and labels:
Neprilysin [1] = molecular target: T1, Neprilysin (Rattus norvegicus, UniProt P07861); assay: Inhibitory activity against neutral endopeptidase (NEP) from rat cortex brain membrane
T1 sequence (P07861 whole entry): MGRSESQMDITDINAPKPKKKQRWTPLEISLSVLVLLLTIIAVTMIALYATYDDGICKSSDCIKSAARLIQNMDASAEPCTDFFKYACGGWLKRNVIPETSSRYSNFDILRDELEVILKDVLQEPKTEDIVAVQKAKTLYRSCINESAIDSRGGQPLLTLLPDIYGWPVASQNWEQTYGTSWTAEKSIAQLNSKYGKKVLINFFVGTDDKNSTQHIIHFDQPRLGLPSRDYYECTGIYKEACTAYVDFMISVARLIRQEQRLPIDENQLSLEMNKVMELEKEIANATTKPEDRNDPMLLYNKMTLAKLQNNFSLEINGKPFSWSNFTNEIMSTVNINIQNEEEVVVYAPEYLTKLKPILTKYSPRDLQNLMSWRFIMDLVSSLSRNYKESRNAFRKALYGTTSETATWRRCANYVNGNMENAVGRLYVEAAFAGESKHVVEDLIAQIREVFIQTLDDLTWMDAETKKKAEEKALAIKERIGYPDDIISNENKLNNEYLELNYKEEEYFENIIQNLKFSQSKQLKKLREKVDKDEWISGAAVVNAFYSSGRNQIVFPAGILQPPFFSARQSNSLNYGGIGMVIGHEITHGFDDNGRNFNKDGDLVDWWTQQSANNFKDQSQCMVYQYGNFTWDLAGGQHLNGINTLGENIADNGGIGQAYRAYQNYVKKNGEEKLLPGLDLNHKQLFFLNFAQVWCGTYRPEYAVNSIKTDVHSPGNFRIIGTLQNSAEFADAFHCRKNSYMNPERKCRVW
Method in brief: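 Rat cortex brain membrane suspension in 50 mM Tris-HCl pH 7.5, with six to eight inhibitor concentrations (10^-2 to 10^-6 M). Preincubated 20 min at 37 °C, then Suc-Ala-Ala-Phe-MCA (20 µM final) added for 120-180 min at 37 °C; stopped with pH 4.0 acetate. Released 4-methylcoumarinyl-7-amine read at Ex 383/Em 455 nm; % inhibition versus control; IC50.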

Neprilysin [2] = molecular target: Neprilysin (Homo sapiens, UniProt P08473); assay: Inhibitory activity against neutral endopeptidase (NEP) from human blood serum
Method in brief: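 Human serum (diluted 1:5) as enzyme source, with the test compound at six to eight concentrations from 10^-2 to 10^-6 M, in 50 mM Tris-HCl pH 7.5. Preincubated 20 min at 37 °C. Suc-Ala-Ala-Phe-MCA added (20 µM final) and incubated 120-180 min at 37 °C. Stopped with 20 mM sodium acetate pH 4.0. Released 4-methylcoumarinyl-7-amine read at Ex 383/Em 455 nm. Percent inhibition taken against the no-inhibitor control; IC50 derived.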

[3] = molecular target: Angiotensin-converting enzyme (Homo sapiens, UniProt P12821); assay: Inhibitory activity against Angiotensin I converting enzyme (ACE) from human blood serum
[4] = molecular target: Angiotensin-converting enzyme (Bos taurus) (UniProt P12820); assay: Inhibitory activity of compound at 1*10e-4 M against Angiotensin I converting enzyme (ACE) from bovine kidney
[5] = molecular target: T2, Angiotensin-converting enzyme (Rattus norvegicus, UniProt P47820); assay: Inhibitory activity against Angiotensin I converting enzyme (ACE) from rat cortex brain membrane
T2 sequence (P47820 whole entry): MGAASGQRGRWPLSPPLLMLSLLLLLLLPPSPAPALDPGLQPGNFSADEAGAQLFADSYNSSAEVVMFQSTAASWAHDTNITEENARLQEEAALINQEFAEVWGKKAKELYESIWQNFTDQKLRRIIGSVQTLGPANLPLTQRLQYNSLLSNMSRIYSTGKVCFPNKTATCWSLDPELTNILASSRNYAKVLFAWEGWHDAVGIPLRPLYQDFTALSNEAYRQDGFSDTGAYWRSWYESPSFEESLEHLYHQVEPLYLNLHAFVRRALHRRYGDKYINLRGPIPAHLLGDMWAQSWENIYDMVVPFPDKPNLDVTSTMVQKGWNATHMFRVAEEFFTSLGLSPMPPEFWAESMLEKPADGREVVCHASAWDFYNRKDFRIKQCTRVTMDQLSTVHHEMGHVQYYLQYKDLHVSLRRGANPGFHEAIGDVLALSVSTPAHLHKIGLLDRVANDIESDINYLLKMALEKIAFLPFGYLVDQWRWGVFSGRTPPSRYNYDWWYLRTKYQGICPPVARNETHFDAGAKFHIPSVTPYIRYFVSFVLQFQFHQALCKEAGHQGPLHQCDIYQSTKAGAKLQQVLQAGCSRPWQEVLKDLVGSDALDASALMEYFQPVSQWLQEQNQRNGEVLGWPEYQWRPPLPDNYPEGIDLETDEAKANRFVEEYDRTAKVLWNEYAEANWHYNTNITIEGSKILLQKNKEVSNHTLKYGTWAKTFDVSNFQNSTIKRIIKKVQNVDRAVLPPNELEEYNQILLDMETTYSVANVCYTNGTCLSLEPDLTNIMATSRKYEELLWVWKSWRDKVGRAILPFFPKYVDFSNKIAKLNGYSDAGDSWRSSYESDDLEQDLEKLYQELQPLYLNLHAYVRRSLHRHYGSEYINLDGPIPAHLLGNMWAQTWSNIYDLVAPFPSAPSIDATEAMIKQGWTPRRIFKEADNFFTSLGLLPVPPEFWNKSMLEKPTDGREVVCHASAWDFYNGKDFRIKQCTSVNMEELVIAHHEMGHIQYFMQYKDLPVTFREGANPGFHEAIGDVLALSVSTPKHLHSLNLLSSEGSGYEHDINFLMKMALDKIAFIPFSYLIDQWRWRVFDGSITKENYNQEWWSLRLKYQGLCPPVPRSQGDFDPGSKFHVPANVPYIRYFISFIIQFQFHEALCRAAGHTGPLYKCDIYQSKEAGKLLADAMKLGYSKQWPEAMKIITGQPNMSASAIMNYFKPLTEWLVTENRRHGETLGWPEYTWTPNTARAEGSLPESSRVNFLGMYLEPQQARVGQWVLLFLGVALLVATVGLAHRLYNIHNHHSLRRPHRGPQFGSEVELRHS
Method in brief: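 Enzyme source was human serum (diluted 1:5) or rat cortex brain membrane suspension, in 70 mM potassium phosphate pH 8.3 with 300 mM NaCl. Compound (10^-3 to 10^-8 M) preincubated 20 min at 37 °C, then 25 µM Hip-His-Leu added for 120 min; stopped with NaOH.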

Neprilysin (Homo sapiens, UniProt P08473), sequence (P08473 whole entry): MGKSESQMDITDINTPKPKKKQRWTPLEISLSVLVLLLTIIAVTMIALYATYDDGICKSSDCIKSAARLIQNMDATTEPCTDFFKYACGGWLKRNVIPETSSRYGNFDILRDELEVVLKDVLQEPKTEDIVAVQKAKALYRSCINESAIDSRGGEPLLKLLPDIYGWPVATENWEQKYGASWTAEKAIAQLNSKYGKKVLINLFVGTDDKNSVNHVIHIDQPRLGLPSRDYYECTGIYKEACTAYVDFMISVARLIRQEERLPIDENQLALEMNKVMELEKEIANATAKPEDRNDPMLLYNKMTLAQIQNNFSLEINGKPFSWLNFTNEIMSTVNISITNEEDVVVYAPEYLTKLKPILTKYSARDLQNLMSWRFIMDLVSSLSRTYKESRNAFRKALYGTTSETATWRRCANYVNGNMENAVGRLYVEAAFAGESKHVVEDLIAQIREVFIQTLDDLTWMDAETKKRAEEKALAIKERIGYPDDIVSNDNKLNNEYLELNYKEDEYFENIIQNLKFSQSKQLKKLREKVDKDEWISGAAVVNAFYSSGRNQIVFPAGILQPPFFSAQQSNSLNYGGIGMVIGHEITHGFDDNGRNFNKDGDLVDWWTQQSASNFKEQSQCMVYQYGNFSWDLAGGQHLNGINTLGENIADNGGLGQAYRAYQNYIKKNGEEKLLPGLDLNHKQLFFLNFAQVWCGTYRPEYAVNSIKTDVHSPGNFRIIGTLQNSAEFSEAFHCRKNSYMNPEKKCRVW
Angiotensin-converting enzyme (Homo sapiens, UniProt P12821), sequence (P12821 whole entry): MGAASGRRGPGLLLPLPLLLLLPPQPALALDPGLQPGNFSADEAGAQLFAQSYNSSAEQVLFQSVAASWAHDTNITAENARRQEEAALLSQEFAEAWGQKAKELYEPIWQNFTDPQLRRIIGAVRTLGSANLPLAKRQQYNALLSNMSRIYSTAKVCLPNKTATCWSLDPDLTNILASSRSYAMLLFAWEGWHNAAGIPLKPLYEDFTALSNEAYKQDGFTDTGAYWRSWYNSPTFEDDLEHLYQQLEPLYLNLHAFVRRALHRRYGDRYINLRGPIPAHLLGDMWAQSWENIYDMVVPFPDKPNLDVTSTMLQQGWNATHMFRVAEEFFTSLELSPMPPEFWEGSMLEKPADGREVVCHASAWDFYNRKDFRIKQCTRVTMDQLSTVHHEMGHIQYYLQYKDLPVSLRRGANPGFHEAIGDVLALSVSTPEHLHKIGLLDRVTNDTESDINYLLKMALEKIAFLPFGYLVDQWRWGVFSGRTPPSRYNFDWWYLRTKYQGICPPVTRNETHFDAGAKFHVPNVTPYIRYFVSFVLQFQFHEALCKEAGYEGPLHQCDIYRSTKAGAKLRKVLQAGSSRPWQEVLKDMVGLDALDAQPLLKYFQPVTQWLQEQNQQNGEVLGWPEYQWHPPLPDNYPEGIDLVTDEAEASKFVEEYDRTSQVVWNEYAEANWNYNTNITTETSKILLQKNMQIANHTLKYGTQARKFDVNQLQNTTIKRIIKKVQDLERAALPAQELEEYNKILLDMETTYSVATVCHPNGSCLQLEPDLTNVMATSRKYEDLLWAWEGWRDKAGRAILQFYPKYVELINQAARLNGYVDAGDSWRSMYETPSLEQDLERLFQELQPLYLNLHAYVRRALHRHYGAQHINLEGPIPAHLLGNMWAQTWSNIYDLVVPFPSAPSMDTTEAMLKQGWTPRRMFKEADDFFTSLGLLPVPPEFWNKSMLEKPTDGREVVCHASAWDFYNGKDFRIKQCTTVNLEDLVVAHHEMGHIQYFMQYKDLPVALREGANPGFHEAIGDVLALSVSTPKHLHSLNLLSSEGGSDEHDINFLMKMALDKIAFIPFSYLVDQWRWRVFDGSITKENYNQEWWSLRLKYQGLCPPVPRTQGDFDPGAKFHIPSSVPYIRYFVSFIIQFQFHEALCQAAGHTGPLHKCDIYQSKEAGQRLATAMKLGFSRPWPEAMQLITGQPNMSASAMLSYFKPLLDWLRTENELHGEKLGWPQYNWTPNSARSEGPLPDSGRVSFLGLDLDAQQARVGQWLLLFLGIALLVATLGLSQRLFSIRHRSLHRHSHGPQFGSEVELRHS
Angiotensin-converting enzyme (Bos taurus), sequence (P12820 whole entry, looked up): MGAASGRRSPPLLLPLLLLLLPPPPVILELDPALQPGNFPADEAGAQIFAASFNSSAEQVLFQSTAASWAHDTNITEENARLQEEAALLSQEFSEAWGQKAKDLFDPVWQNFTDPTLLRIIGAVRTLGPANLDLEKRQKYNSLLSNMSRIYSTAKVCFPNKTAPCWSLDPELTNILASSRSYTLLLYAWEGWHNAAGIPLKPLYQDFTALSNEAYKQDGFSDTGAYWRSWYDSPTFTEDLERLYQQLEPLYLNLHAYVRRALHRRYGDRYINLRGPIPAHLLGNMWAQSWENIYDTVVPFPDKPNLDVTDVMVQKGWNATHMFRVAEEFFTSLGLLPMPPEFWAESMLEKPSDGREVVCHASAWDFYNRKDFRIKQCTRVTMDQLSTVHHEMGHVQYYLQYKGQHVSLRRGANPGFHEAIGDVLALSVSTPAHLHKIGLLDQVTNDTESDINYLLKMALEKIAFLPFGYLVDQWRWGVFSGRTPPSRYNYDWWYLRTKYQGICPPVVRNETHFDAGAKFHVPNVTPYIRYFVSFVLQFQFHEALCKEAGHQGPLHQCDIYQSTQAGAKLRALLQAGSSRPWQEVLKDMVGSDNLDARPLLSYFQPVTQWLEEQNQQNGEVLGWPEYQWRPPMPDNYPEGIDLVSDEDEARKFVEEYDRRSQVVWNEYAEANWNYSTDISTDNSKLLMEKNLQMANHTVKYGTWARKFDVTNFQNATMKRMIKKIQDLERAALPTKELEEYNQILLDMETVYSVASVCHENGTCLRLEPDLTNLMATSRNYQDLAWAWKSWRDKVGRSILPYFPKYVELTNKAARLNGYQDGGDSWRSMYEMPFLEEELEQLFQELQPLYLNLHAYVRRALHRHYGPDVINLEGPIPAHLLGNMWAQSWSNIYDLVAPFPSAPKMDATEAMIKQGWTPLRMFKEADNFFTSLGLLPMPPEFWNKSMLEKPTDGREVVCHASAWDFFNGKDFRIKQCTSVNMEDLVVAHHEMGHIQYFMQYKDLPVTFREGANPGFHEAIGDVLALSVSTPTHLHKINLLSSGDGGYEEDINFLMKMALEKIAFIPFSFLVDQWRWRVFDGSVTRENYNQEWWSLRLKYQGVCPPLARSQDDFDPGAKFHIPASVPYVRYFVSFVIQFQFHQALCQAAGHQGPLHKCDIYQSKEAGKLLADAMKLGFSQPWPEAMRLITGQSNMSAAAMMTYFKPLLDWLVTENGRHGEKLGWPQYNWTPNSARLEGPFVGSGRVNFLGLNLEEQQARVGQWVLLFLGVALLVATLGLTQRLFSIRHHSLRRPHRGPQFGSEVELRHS

SMILES	IC50 (Neprilysin [1]) [µM]	IC50 (Neprilysin [2]) [µM]	IC50 [3] [µM]	IC50 [5] [µM]	inhibition [4] [%]
CC(C)C[C@H](NP(=O)(O)O[C@@H]1O[C@@H](C)[C@H](O)[C@@H](O)[C@H]1O)C(=O)N[C@@H](Cc1c[nH]c2ccccc12)C(=O)O [PHOSPHORAMIDON]	0.2	0.1			
O=C(O)CCCNCP(=O)(O)CCc1ccccc1	2000		100	100	18
CC(=O)SCC(C)C(=O)NCc1ccccc1 (configuration not stated)	200	20	200	100	

The next lines start with results.

IC50 (Neprilysin [1]) [µM]	IC50 (Neprilysin [2]) [µM]	IC50 [3] [µM]	IC50 [5] [µM]	SMILES	inhibition [4] [%]
2000		0.02	0.1	CC1CCCC(C(=O)O)N1C(=O)CCS (configuration not stated)	
200	20	2	1	CC(=O)SCC(C)C(=O)Nc1ccccc1 (configuration not stated)	
